Experimental data: ChEMBL document CHEMBL1151715, “Novel D-xylose derivatives stimulate muscle glucose uptake by activating AMP-activated protein kinase alpha” (J Med Chem, 2008)
Activity calls are given as the source filed them.

Experiments:
Homo sapiens [1] = species: Homo sapiens; assay: Activation of 5-AMP-induced AMPKalpha in human skeletal muscle cells assessed as […] phosphorylation at 150 uM relative to control
Method in brief: (§1)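 Primary human skeletal myoblasts from the rectus abdominis of a donor were differentiated into myotubes and treated in medium with 10% (v/v) FCS, 23.0 mM D-glucose and agent, with vehicle controls. Whole-cell lysates were Western blotted for total AMPKα and […]-AMPKα, with ECL detection and densitometry.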

L6 [2] = assay: Increase in GLUT1myc abundance in rat L6 cell membrane at 20 mM after 7 hrs; type: functional, cell-based; settings: 150 uM, in the assay text read “at 150 uM” for “at 20 mM”
Method in brief: (§2)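 Myc-tagged GLUT1 or GLUT4 L6 myotubes were preconditioned at 5.5 or 23.0 mM glucose for 24 h, then treated in 10% FCS medium for 7 h (18 h for the 5 µM agent). Insulin was 200 nM for 30 min. Intact cells were labeled with rabbit anti-myc (1:200), fixed in 3% formaldehyde, and given HRP anti-rabbit IgG (1:2000). OPD colour was read at 492 nm.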

L6 [3] = assay: Effect on [3H]2-deoxy-D-glucose uptake in rat L6 cells at 150 uM relative to control; type: functional, cell-based; settings: TDE = time-dependent effect
Method in brief: (§3)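 L6 myotubes were held in αMEM with 2% FCS and 23.0 mM D-glucose for 24 h. They were then treated with increasing concentrations in medium with 10% FCS and 23.0 mM D-glucose for 7 or 18 h; vehicle controls ran 18 h. After washing, uptake was measured with 0.1 mM dGlc plus 1.3 µCi/mL [3H]dGlc in PBS pH 7.4 for 5 min at room temperature. Ice-cold PBS stop, SDS lysis, scintillation counting; basal rate set to 100%.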

L6 [4] = assay: Increase in GLUT1myc abundance in rat L6 cell membrane at 150 uM after 7 hrs; type: functional, cell-based; method in brief: as §2
L6 [5] = assay: Effect on [3H]2-deoxy-D-glucose uptake in rat L6 cells at 5 uM relative to control; type: functional, cell-based; settings: TDE = time-dependent effect; method in brief: as §3
L6 [6] = assay: Increase in GLUT1myc abundance in rat L6 cell membrane at 50 uM after 7 hrs; type: functional, cell-based; method in brief: as §2
[7] = Effect on [3H]2-deoxy-D-glucose uptake in human skeletal muscle cells at 150 uM relative to control; type: functional
L6 [8] = assay: Inhibition of [3H]2-deoxy-D-glucose uptake in rat L6 cells at 150 uM in presence of 100 nM wortmannin; type: functional, cell-based
Method in brief: (§4)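 L6 myotubes at 23 mM D-glucose received 100 nM wortmannin 30 min before the agents. Treatment ran in 10% FCS medium for 7 h (18 h for the 5 µM agent). A 5-min [3H]dGlc uptake (0.1 mM dGlc, 1.3 µCi/mL) in PBS at room temperature followed, with the vehicle basal rate set to 100%.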

Serum [9] = assay: Protein binding in fetal calf serum at 5 uM; type: ADME, cell-free, Bos taurus; settings: cattle
Method in brief: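 αMEM with 10% FCS was spiked at 4.6–23.0 µM and held 60 min at 37 °C for total concentration. Samples were ultrafiltered through a 10 kDa cutoff (4400g, 60 min), and the filtrate was hexane-extracted and analysed by LC-MS (SIR m/z 432) for free concentration.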

L6 [10] = assay: Effect on [3H]2-deoxy-D-glucose uptake in rat L6 cells at 50 uM relative to control; type: functional, cell-based; settings: TDE = time-dependent effect; method in brief: as §3
L6 [11] = assay: Activation of 5-AMP-induced AMPKalpha in rat L6 cells assessed as […] phosphorylation at 150 uM relative to control; type: cell-based
Method in brief: (§5)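 L6 myotubes preconditioned 24 h in αMEM with 2% FCS and 23.0 mM D-glucose, then given fresh medium with 10% (v/v) FCS, 23.0 mM D-glucose and test agent; controls received vehicle. Whole-cell lysates (Tris pH 7.5 with phosphatase and protease inhibitors) were blotted for AMPKα and […]-AMPKα, detected by ECL, and bands quantified by densitometry.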

L6 [12] = assay: Increase in GLUT1myc abundance in rat L6 cell membrane at 5 µM after 18 hrs; type: functional, cell-based; method in brief: as §2
L6 [13] = assay: Increase in GLUT4myc abundance in rat L6 cell membrane at 150 uM after 7 hrs; type: functional, cell-based; method in brief: as §2
L6 [14] = assay: Activation of 5-AMP-induced AMPKalpha in rat L6 cells assessed as […] phosphorylation at 150 uM relative to control in presence of compound C; type: cell-based
[15] = Cytotoxicity against rat L6 cells by MTT assay; type: cell-based
Method in brief: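 MTT assay on L6 myotubes after the treatment incubations: MTT at 2 mg/mL in αMEM for 30 min at 37 °C, formazan dissolved in DMSO, absorbance read at 570 nm.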

L6 [16] = assay: Effect on [3H]2-deoxy-D-glucose uptake in rat L6 cells at 1 mM relative to control; type: functional; method in brief: as §3
L6 [17] = assay: Effect on [3H]2-deoxy-D-glucose uptake in rat L6 cells at 500 uM relative to control; type: functional; method in brief: as §3
L6 [18] = assay: Effect on [3H]2-deoxy-D-glucose uptake in rat L6 cells at 400 uM relative to control; type: functional; method in brief: as §3
L6 [19] = assay: Effect on [3H]2-deoxy-D-glucose uptake in rat L6 cells at 250 uM relative to control; type: functional; method in brief: as §3
[20] = Effect on [3H]2-deoxy-D-glucose uptake in human skeletal muscle cells at 5 uM relative to control; type: functional
L6 [21] = assay: Activation of 5-AMP-induced AMPKalpha in rat L6 cells assessed as […] phosphorylation at 5 uM relative to control; type: cell-based; method in brief: as §5
Serum [22] = assay: Free concentration in fetal calf serum at 5 uM; settings: cattle
Homo sapiens [23] = species: Homo sapiens; assay: Activation of 5-AMP-induced AMPKalpha in human skeletal muscle cells assessed as […] phosphorylation at 5 uM relative to control; method in brief: as §1
L6 [24] = assay: Activation of 5-AMP-induced AMPKalpha in rat L6 cells assessed as reduction in hexose transport at 5 uM relative to control in presence of compound C; design: scale not given: the % may be the effect or the level left
L6 [25] = assay: Increase in GLUT1myc abundance in rat L6 cell membrane at 5 uM after 18 hrs
L6 [26] = assay: Effect on [3H]2-deoxy-D-glucose uptake in rat L6 cells at 200 uM relative to control; type: functional; method in brief: as §3
L6 [27] = assay: Increase in GLUT4myc abundance in rat L6 cell membrane at 5 µM after 18 hrs; type: functional, cell-based; method in brief: as §2
L6 [28] = assay: Inhibition of [3H]2-deoxy-D-glucose uptake in rat L6 cells at 5 uM in presence of 100 nM wortmannin; type: functional, cell-based; method in brief: as §4

CCSC(SCC)[C@@H]1O[C@H](c2ccccc2)O[C@H](CO)[C@@H]1O
Activity (Homo sapiens [1]): Active | Activity (L6 [2]): inactive | Activity (L6 [3]): tde | Activity (L6 [4]): inactive | Activity (L6 [5]): tde | Activity (L6 [6]): inactive | fold change (FC) [7]: 1.49 | Activity (L6 [8]): Active | Activity (Serum [9]): 98% | Activity (L6 [10]): tde | fold change (FC) (L6 [11]): 5.25 | Activity (L6 [12]): inactive | Activity (L6 [13]): Active | Activity (L6 [14]): 60%

O[C@@H]1[C@@H](O)[C@@H](OC2=CC=CCO2)OC[C@H]1O
MCC [15]: 5 mM | fold change (FC) (L6 [16]): 0.99

CCS[C@@H]1OC[C@@H](O)[C@H](O)[C@H]1O
fold change (FC) (L6 [17]): 0.93 | MCC [15]: 1 mM

O[C@@H]1[C@@H](O)[C@H](ON2CCCCC2)OC[C@H]1O
fold change (FC) (L6 [18]): 0.94 | MCC [15]: 1 mM

CCO[C@H]1[C@@H](CO)O[C@@H](c2ccccc2)O[C@H]1C(SCC)SCC
MCC [15]: 0.6 mM | fold change (FC) (L6 [19]): 1.01

CCSC(SCC)[C@@H]1O[C@H](c2ccccc2)O[C@@H]2CO[C@H](c3ccccc3)O[C@@H]21
Activity (L6 [3]): tde | fold change (FC) [20]: 1.59 | Activity (L6 [4]): inactive | fold change (FC) (L6 [21]): 4.89 | Activity (L6 [5]): tde | MCC [15]: 50 mM | Activity (L6 [6]): inactive | free concentration (Serum [22]): 100 nM | Activity (Homo sapiens [23]): Active | Activity (L6 [24]): 48.8% | Activity (L6 [25]): inactive | fold change (FC) (L6 [26]): 1.06 | Activity (L6 [27]): Active | Activity (L6 [10]): tde | Activity (L6 [28]): Active | Activity (L6 [12]): inactive
